# From PubChem
# FLuc inhib CS: inhibits firefly luciferase, flagging false hits in luciferase inhibition screens; P08659; ATPLite firefly luciferase biochemical luminescence, 10 min; inhibition, % at 10 µM; hit rate 1.5% among 200,000;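 active = inhibition above about 50% when tested at 10 µM, limit read from the data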
# Target sequence (P08659 whole entry, looked up): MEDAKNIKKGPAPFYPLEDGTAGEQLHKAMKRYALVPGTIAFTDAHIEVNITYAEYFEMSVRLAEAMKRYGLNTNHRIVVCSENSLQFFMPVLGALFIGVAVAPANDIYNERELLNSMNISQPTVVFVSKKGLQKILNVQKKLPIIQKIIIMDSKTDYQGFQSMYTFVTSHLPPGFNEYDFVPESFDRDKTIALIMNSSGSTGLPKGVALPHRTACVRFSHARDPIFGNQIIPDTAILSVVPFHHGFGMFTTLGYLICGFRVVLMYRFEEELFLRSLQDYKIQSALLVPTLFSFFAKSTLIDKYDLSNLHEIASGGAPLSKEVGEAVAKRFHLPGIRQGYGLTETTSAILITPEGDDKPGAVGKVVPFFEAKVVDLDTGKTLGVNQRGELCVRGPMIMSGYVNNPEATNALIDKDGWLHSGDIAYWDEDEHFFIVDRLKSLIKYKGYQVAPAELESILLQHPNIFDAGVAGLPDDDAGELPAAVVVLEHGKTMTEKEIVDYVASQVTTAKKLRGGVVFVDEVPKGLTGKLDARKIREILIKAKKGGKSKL
# STAT1 act: increases IFN-gamma driven STAT1 reporter signal; NIH 3T3 STAT1-luciferase reporter, luminescence; 100% = IFN-gamma alone, no compound; activation (% of control), % at 5.5 µM; hit rate 2.6% among 200,000; AID 932;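 active = activation above the screen-wide mean activation plus 3 SD, cut at about 130% in these data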;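 note: raw ratio to IFN-gamma control signal so 100% means no change and 0% no light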
# NF-kB neuron act: raises NF-kB expression in human neuronal cells | fold change at 12.5 µM | NF-kB reporter expression; active compounds read high | hit rate 1.6% among 190,000; in the data active = fold change above about 3.3
# FLuc act counter: affects firefly luciferase, flagging false hits in luciferase stimulation screens. P08659. ATPlite luciferase biochemical, luminescence, 10 min; 0 = ATP-free wells, 1 = DMSO control. activation factor at 10 µM. 200,000 tested, under 10 active. AID 1027;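 active = luciferase activation factor, scaled between plate controls, of at least 2 with compound at 10 µM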
#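 assay system = Luciferase/luciferin detection reagent, cell-free biochemical luciferase assay | also added = ATP substrate | times = 10 min post-reagent at room temperature | measured by = luminescence from luciferase reaction | measure = luciferase activation, seen as luminescence increase over controls | benchmarks = low control with PBS replacing ATP, high control enzyme plus ATP without compound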
# APP 5'UTR act: activates APP 5'UTR luciferase reporter | SH-SY5Y APP 5'UTR luciferase reporter, luminescence; zero percent = DMSO vehicle wells | activation, % at 2 µM | hit rate 1% among 190,000 | AID 1276;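 active = activation above a set limit, based on mean plus 3 SD of controls, cut at about 140% in these data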
# STAT1 act conf: STAT1 activation, confirmation assay | hit rate 97% among 1,200 | activation (% of control), % at 5.7 µM | NIH 3T3 STAT1-luciferase reporter, IFN-gamma potentiation, luminescence; 100% = IFN-gamma EC80 alone, no compound | shares compounds with STAT1 act;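 active = activation above a set limit carried over from the earlier primary STAT1 screen, cut at about 140% in these data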;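 note: simple ratio to median IFN-gamma plus DMSO wells so 0% means no light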
# NFkB act STAT1ct: NF-kappaB activation in STAT1 activator counter-screen; activation (% of control), % at 5.7 µM; HEK293T NF-kB luciferase reporter, TNF-alpha stimulated, luminescence; 100% = TNF-alpha with vehicle only; AID 1306; hit rate 43% among 1,200; shares compounds with STAT1 act;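 active = activation above the mean of solvent-only control wells plus 3 SD, set per campaign, cut at about 130% in these data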;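 note: TNF-alpha given at a submaximal dose yielding about 80% of full reporter signal; values are well signal over median control so 100% means no change and 0% no light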
# STAT3 act STAT1c: counter-screen for STAT1 activators: human STAT3 activation. shares compounds with STAT1 act. U3A cells STAT3-luciferase reporter, IL-6, luminescence; cells lack STAT1; 100 = IL-6 alone, no compound effect. activation (% of control), % at 5.7 µM. hit rate 46% among 1,200;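 active = activation above the solvent-only control well mean plus 3 SD, set per plate batch, cut at about 110% in these data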;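 note: 0% = no luminescence and 100% = median IL-6 plus DMSO wells; higher means more STAT3 reporter activation so hits are non-selective activators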
# * marks the source's active call; other numbers are inactive results; . = no result shown. Hits are enriched below; roughly 4.1% of the tested compounds scored in any of these assays.
SMILES,FLuc inhib CS,STAT1 act,NF-kB neuron act,FLuc act counter,APP 5'UTR act,STAT1 act conf,NFkB act STAT1ct,STAT3 act STAT1c
COc1ccc(N=Cc2c(O)[nH]c3ccccc23)cc1,51.8*,216.4*,4.86*,0.5,180.7*,269.1*,134.5*,111.0*
O=C(/C=C/c1cccc([N+](=O)[O-])c1)N1CCOCC1,-3.7,95.7,1.21,1,-3.5,.,.,.
Cc1ccc(NC(=O)C(NC2CCCc3ccccc32)c2ccccc2)cc1Cl (stereo unspecified),-2.8,90.9,1.02,1,-4.2,.,.,.
N#CC1CC(c2ccccc2)=NN1c1ccccc1[N+](=O)[O-] (stereo unspecified),12.5,155.8*,1.1,0.9,67.2,154.9*,129.2,124.3*
CCSc1ccc(-c2ccco2)nn1,18.3,116.7,1.17,0.8,29.4,.,.,.
O=c1c2c(nc3cc(-c4ccc(Br)cc4)[nH]n13)CCCC2,57.8*,204.6*,3.27,0.4,173.8*,281.5*,150.8*,105.7
Cc1ccc(-c2nc3cc(NC(=O)C(C)C)ccc3o2)cc1,41.6,187.6*,2.85,0.6,147.0*,321.3*,126.2,103.7
CC(C)(C)NC(=O)NC(=O)COc1ccc(Br)cc1Br,23.3,196.5*,5.1*,0.8,150.8*,242.9*,129.9,113.6*
CNC(=O)c1c(NC(=O)c2nc3ccccc3s2)sc2c1CCC2,1.2,168.7*,0.52,1,78.8,189.4*,136.0*,132.6*
COC(=O)c1cc(NC(=O)CCc2c(C)nc3ncnn3c2C)cc(C(=O)OC)c1,-8.7,96.5,1.01,1.1,-3.9,.,.,.
c1ccc2c(CNc3ccc(CNc4ncn[nH]4)cc3)cccc2c1,-2.8,90.0,0.83,1,13.6,.,.,.
O=C(NC12CC3CC(CC(C3)C1)C2)c1ccc(COc2ccc(Cl)cc2[N+](=O)[O-])o1,-5.9,111.2,0.8,1.1,4.2,.,.,.
Cc1nc2c(C(=O)N3CCN(C)CC3)cnn2c(C)c1Cc1ccc(Cl)cc1,-3.7,94.8,0.87,1,.,.,.,.
CCSc1cc(N2CCOCC2)nc(-c2ccc(Cl)cc2)n1,-3.7,98.8,1.2,1,-12.3,.,.,.
O=C(O)c1cc(Br)ccn1,-2.5,93.8,1.52,1,-2.1,.,.,.
Cc1nnc(SCC(=O)Nc2ccc(-c3nc4ccccc4s3)cc2)s1,79.8*,156.3*,5.64*,0.2,157.8*,243.0*,109.1,85.6
O=C1C2C3c4ccccc4C(c4ccccc43)C2C(=O)N1c1cccnc1 (stereo unspecified),-0.7,95.7,0.91,1,8.0,.,.,.
CCN(CC)c1ccc2cc(C(N)=O)c(=N)oc2c1,13.0,119.6,1.24,0.9,6.6,.,.,.
Cc1cc(C(=O)COC(=O)c2cc(Cl)ccc2N)c(C)n1Cc1ccco1,33.7,156.4*,2.05,0.7,170.6*,185.0*,128.0,114.8*
O=C(Nc1ccc2c(c1)CCC2)c1cccc(F)c1,41.2,162.5*,6.8*,0.6,169.7*,202.3*,131.4,102.0
Cn1ccc(C(=O)Nc2ccc(Br)cc2Br)n1,20.6,168.0*,7.56*,0.8,142.7*,199.6*,124.1,101.8
COc1ccc(NC(=O)C2CCCCN2N)cc1OCC(C)C (stereo unspecified),-8.6,100.4,1.08,1.1,.,.,.,.
CC(C)(C)C(=O)Nc1ccc(C(=O)OC2CCCCC2)cc1,-2.0,161.5*,3.63*,1,133.2,219.4*,145.0*,132.8*
O=C(Nc1ccc2c(c1)OCO2)c1ccc(Br)s1,60.9*,181.3*,10.1*,0.4,161.8*,203.5*,130.9,131.6*
CN(C)S(=O)(=O)c1ccc(N=Cc2c(C(F)(F)F)[nH][nH]c2=O)cc1,-6.3,100.3,1.02,1.1,6.9,.,.,.
SMILES,FLuc inhib CS,STAT1 act,NF-kB neuron act,FLuc act counter,APP 5'UTR act,STAT1 act conf,NFkB act STAT1ct,STAT3 act STAT1c
Cc1nccn1CCc1n[nH]c(=S)n1Cc1ccccc1,-6.1,101.1,1.03,1.1,-0.2,.,.,.
COc1cccc(NC(=O)/C=C/c2ccccc2[N+](=O)[O-])c1,22.8,153.8*,3.65*,0.8,137.8*,177.5*,136.6*,117.5*
c1cncc(-c2noc(-c3cccc4ccccc34)n2)c1,19.1,125.7,3.01,0.8,-7.4,.,.,.
O=C(Nc1ccc(N2CCN(C(=O)c3ccccc3)CC2)cc1)c1ccc([N+](=O)[O-])o1,-0.8,172.8*,0.22,1,-94.3,91.8,105.3,92.9
O=C(Nc1cccc([N+](=O)[O-])c1)Nc1ccc2c(c1)OCCO2,35.6,155.7*,3.57*,0.6,127.4,195.5*,137.1*,136.3*
Nc1c(C(=O)O)cnc2c(-c3ccc(Cl)cc3)cnn12,58.4*,194.0*,4.93*,0.4,122.0,219.3*,131.9,152.1*
Cc1ccc(/C=N/N=C/c2ccc(C)s2)s1,73.9*,177.1*,10.5*,0.3,177.9*,238.4*,119.6,99.0
CC(=O)c1cccc(Nc2ccc(-c3ccccc3F)nn2)c1,28.6,152.1*,2.06,0.7,134.4,178.8*,129.5,103.1
O=S(=O)(Nc1nc2ccccc2nc1N1CCc2ccccc2C1)c1ccc(Br)cc1,45.5,158.0*,1.82,0.5,64.3,180.8*,84.9,133.4*
COc1cccc(-c2nc3ccccc3s2)c1,74.7*,156.4*,7.8*,0.3,142.8*,206.6*,121.3,118.5*
O=C(CCNS(=O)(=O)c1ccc(Br)s1)NCc1ccc(F)cc1,-5.3,101.8,1.28,1.1,-5.8,.,.,.
CCCN(c1ccc(C(=O)OC)cc1)S(=O)(=O)c1ccccc1,-4.2,96.3,1.11,1,22.6,.,.,.
CCOC(=O)c1sc(NC(=O)Nc2ccccc2Cl)cc1C,79.7*,186.4*,4.21*,0.2,219.5*,295.0*,113.5,96.2
Clc1ccc(Cn2ncc3c(N4CCCCC4)ncnc32)cc1,-6.4,97.4,0.51,1.1,16.5,.,.,.
Clc1ccc(-c2cnn3c(-c4ccncc4)ccnc23)cc1,67.9*,156.9*,3.59*,0.3,221.2*,236.7*,131.7,109.0
COC(=O)CNC(=O)C(Cc1c[nH]c2ccccc12)NC(=O)OC(C)(C)C (stereo unspecified),-1.7,97.1,1.92,1,3.2,.,.,.
CCN(CCCNC(=O)CCn1c(=O)[nH]c2ccccc2c1=O)c1ccccc1,-5.6,97.2,1.47,1.1,3.7,.,.,.
